# Data taken from ChEMBL document CHEMBL1143237, “Sulfonamide-1,2,4-triazole derivatives as antifungal and antibacterial agents: synthesis, biological evaluation, lipophilicity, and conformational studies” (Bioorg Med Chem, 2008).
# What was measured:
# [1] = Partition coefficient, log P of the compound; type: physicochemical; settings: octanol/water
# How it was run: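 Calculated, not measured: AlogP, IAlogP, ClogP, Cosmo logP, mlogP, Kowwin and XlogP were computed and averaged.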
# [2] = test system: Enterobacter cloacae; assay: Antibacterial activity against Enterobacter cloacae after 24 hrs by microdilution test; type: functional
# How it was run: (§1)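 Broth microdilution in LB medium in 96-well plates. Inoculum 1.0 × 10⁴ CFU per well, from a suspension set to 1.0 × 10⁵ CFU/ml in sterile saline. Compounds at […] µg/ml. Incubation 24 h at 28 °C. MIC is the lowest concentration with no visible growth under a binocular microscope. MBC by subculturing 2 µl into fresh broth for a further 72 h. OD540 read against blank. DMSO negative control.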
# [3] = test system: Salmonella enteritidis; assay: Antibacterial activity against Salmonella enteritidis ATCC 13076 after 24 hrs by microdilution test; type: functional, Salmonella enterica subsp. enterica serovar Enteritidis; settings: Salmonella enterica, ATCC 13076, 24 h; how it was run: as §1
# [4] = test system: Salmonella typhimurium; assay: Antibacterial activity against Salmonella Typhimurium ATCC 13311 after 24 hrs by microdilution test; type: functional, Salmonella enterica subsp. enterica serovar Typhimurium; settings: Salmonella enterica, ATCC 13311, 24 h; how it was run: as §1
# [5] = test system: Staphylococcus epidermidis; assay: Antibacterial activity against Staphylococcus epidermidis ATCC 12228 after 24 hrs by microdilution test; type: functional; settings: ATCC 12228, 24 h; how it was run: as §1
# [6] = test system: Micrococcus luteus; assay: Antibacterial activity against Micrococcus flavus ATCC 10240 after 24 hrs by microdilution test; type: functional; settings: ATCC 10240, 24 h; how it was run: as §1
# [7] = test system: Escherichia coli; assay: Antibacterial activity against Escherichia coli ATCC 35210 after 24 hrs by microdilution test; type: functional; settings: ATCC 35210, 24 h; how it was run: as §1
# [8] = test system: Aspergillus flavus; assay: Antifungal activity against Aspergillus flavus ATCC 9643 after 72 hrs by microdilution test; type: functional; settings: ATCC 9643, 72 h
# How it was run: (§2)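 Modified microdilution in malt broth. Spores were washed from malt agar with sterile 0.85% saline containing 0.1% Tween 80 and adjusted to about 1.0 × 10⁵ per well. Compounds were dissolved in DMSO and tested at […] µg/ml. Incubation 72 h at 28 °C. MIC is the lowest concentration with no visible growth under a binocular microscope. MFC by 2 µl subculture and a further 72 h at 28 °C.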
# [9] = test system: Trichoderma viride; assay: Antifungal activity against Trichoderma viride IAM 5061 after 72 hrs by microdilution test; type: functional; how it was run: as §2
# [10] = test system: Talaromyces funiculosus; assay: Antifungal activity against Penicillium funiculosum ATCC 36839 after 72 hrs by microdilution test; type: functional; settings: ATCC 36839, 72 h; how it was run: as §2
# [11] = test system: Aspergillus versicolor; assay: Antifungal activity against Aspergillus versicolor ATCC 11730 after 72 hrs by microdilution test; type: functional; settings: ATCC 11730, 72 h; how it was run: as §2
# [12] = test system: Aspergillus ochraceus; assay: Antifungal activity against Aspergillus ochraceus ATCC 12066 after 72 hrs by microdilution test; type: functional; settings: ATCC 12066, 72 h; how it was run: as §2
# [13] = test system: Aspergillus niger; assay: Antifungal activity against Aspergillus niger ATCC 6275 after 72 hrs by microdilution test; type: functional; settings: ATCC 6275, 72 h; how it was run: as §2
# [14] = test system: Bacillus cereus; assay: Antibacterial activity against Bacillus cereus ATCC 10907 after 24 hrs by microdilution test; settings: ATCC 10907, 24 h
MIC [2] [µg/mL],MIC [3] [µg/mL],MIC [4] [µg/mL],MIC [5] [µg/mL],MIC [6] [µg/mL],MIC [7] [µg/mL],MIC [8] [µg/mL],MIC [9] [µg/mL],MIC [10] [µg/mL],MIC [14] [µg/mL],SMILES,MBC [2] [µg/mL],MBC [3] [µg/mL],MBC [4] [µg/mL],MBC [5] [µg/mL],MBC [6] [µg/mL],MBC [7] [µg/mL],MFC [8] [µg/mL],MFC [9] [µg/mL],MFC [10] [µg/mL],MBC [14] [µg/mL],other results
100,150,100,150,150,100,50,50,100,150,COc1cc(Cc2n[nH]c(=S)n2-c2ccccc2)c(S(=O)(=O)N(C)C)cc1OC,100,150,150,150,150,150,100,100,100,150,logP [1]: 1.72; MFC [11]: 150 µg/mL; MIC [11]: 100 µg/mL; MFC [12]: 150 µg/mL; MIC [12]: 100 µg/mL; MFC [13]: 150 µg/mL; MIC [13]: 100 µg/mL
100,150,100,150,150,100,100,100,100,150,COc1cc(Cc2n[nH]c(=S)n2-c2ccc(Cl)cc2)c(S(=O)(=O)N2CCOCC2)cc1OC,100,150,150,150,150,150,150,150,150,150,logP [1]: 2.25; MFC [11]: 150 µg/mL; MIC [11]: 100 µg/mL; MFC [12]: 150 µg/mL; MIC [12]: 100 µg/mL; MFC [13]: 150 µg/mL; MIC [13]: 150 µg/mL
100,150,100,150,150,100,100,100,100,150,COc1cc(Cc2n[nH]c(=S)n2-c2ccc(Cl)cc2)c(S(=O)(=O)N2CCCCC2)cc1OC,100,150,150,150,150,150,150,150,150,150,logP [1]: 3.31; MFC [11]: 150 µg/mL; MIC [11]: 100 µg/mL; MFC [12]: 150 µg/mL; MIC [12]: 100 µg/mL; MFC [13]: 150 µg/mL; MIC [13]: 100 µg/mL
100,150,150,150,150,100,100,50,100,150,CCN(CC)S(=O)(=O)c1cc(OC)c(OC)cc1Cc1n[nH]c(=S)n1-c1ccccc1,100,150,150,150,150,150,150,100,150,150,logP [1]: 2.48; MFC [11]: 150 µg/mL; MIC [11]: 100 µg/mL; MFC [12]: 150 µg/mL; MIC [12]: 100 µg/mL; MFC [13]: 150 µg/mL; MIC [13]: 100 µg/mL
100,150,100,150,150,100,100,100,100,150,COc1cc(Cc2n[nH]c(=S)n2-c2ccccc2)c(S(=O)(=O)N2CCCCC2)cc1OC,100,150,150,150,150,150,150,150,150,150,logP [1]: 2.63; MFC [11]: 150 µg/mL; MIC [11]: 100 µg/mL; MFC [12]: 150 µg/mL; MIC [12]: 100 µg/mL; MFC [13]: 150 µg/mL; MIC [13]: 100 µg/mL
100,150,150,150,150,100,100,50,100,150,CCN(CC)S(=O)(=O)c1cc(OC)c(OC)cc1Cc1n[nH]c(=S)n1-c1ccc(Cl)cc1,100,150,150,150,150,150,150,100,150,150,logP [1]: 3.15; MFC [11]: 150 µg/mL; MIC [11]: 100 µg/mL; MFC [12]: 150 µg/mL; MIC [12]: 100 µg/mL; MFC [13]: 150 µg/mL; MIC [13]: 100 µg/mL
100,150,150,150,150,150,100,150,100,150,COc1cc(Cc2n[nH]c(=S)n2-c2ccccc2)c(S(=O)(=O)N2CCCC2)cc1OC,100,150,150,150,150,150,150,150,150,150,logP [1]: 2.13; MFC [11]: 150 µg/mL; MIC [11]: 100 µg/mL; MFC [12]: 150 µg/mL; MIC [12]: 100 µg/mL; MFC [13]: 150 µg/mL; MIC [13]: 150 µg/mL
100,150,150,150,150,100,100,100,100,150,COc1cc(Cc2n[nH]c(=S)n2-c2ccccc2)c(S(=O)(=O)N2CCOCC2)cc1OC,100,150,150,150,150,150,150,150,150,150,logP [1]: 1.57; MFC [11]: 150 µg/mL; MIC [11]: 100 µg/mL; MFC [12]: 150 µg/mL; MIC [12]: 100 µg/mL; MFC [13]: 150 µg/mL; MIC [13]: 150 µg/mL
100,150,150,150,150,150,100,150,100,150,COc1cc(Cc2n[nH]c(=S)n2-c2ccc(Cl)cc2)c(S(=O)(=O)N2CCCC2)cc1OC,100,150,150,150,150,150,150,150,150,150,logP [1]: 2.11; MFC [11]: 150 µg/mL; MIC [11]: 100 µg/mL; MFC [12]: 150 µg/mL; MIC [12]: 100 µg/mL; MFC [13]: 150 µg/mL; MIC [13]: 150 µg/mL
150,150,150,100,150,250,–,–,–,150,O=C(N[C@H](CO)[C@H](O)c1ccc([N+](=O)[O-])cc1)C(Cl)Cl [CHLORAMPHENICOL],200,200,200,100,200,250,–,–,–,200,–

SMILES,MIC [2] [µg/mL],MIC [3] [µg/mL],MIC [4] [µg/mL],MIC [5] [µg/mL],MIC [6] [µg/mL],MIC [7] [µg/mL],MIC [8] [µg/mL],MIC [9] [µg/mL],MIC [10] [µg/mL],MIC [14] [µg/mL],MBC [2] [µg/mL],MBC [3] [µg/mL],MBC [4] [µg/mL],MBC [5] [µg/mL],MBC [6] [µg/mL],MBC [7] [µg/mL],MFC [8] [µg/mL],MFC [9] [µg/mL],MFC [10] [µg/mL],MBC [14] [µg/mL],other results
c1ccc(-c2ccc(C(c3ccccc3)n3ccnc3)cc2)cc1 (stereo not drawn) [BIFONAZOLE],–,–,–,–,–,–,150,200,200,–,–,–,–,–,–,–,200,250,250,–,MFC [11]: 200 µg/mL; MIC [11]: 150 µg/mL; MFC [12]: 200 µg/mL; MIC [12]: 150 µg/mL; MFC [13]: 250 µg/mL; MIC [13]: 200 µg/mL
CN[C@@H]1[C@H](O[C@H]2[C@H](O[C@H]3[C@H](O)[C@@H](O)[C@H](N=C(N)N)[C@@H](O)[C@@H]3N=C(N)N)O[C@@H](C)[C@]2(O)C=O)O[C@@H](CO)[C@H](O)[C@H]1O [STREPTOMYCIN],50,50,50,150,100,100,–,–,–,100,100,100,100,100,150,150,–,–,–,150,–
